Data reported in ChEMBL document CHEMBL1132436 (J Med Chem, 1999).
One block for each compound: values may come before it. Residues, ends and D or L forms follow the SMILES beside them.

How the values were obtained:
Homo sapiens [1] = species: Homo sapiens; assay: (§1) Ability of Compound (Agonist) to contract isolated human umbilical vein in presence of inhibitor.; format: functional
Homo sapiens [2] = species: Homo sapiens; assay: Ability of Compound (Agonist) to contract isolated human umbilical vein in absence of inhibitor.; format: functional
B2 bradykinin receptor = target: T1, B2 bradykinin receptor (Homo sapiens, UniProt P30411); assay: Binding affinity towards human cloned Bradykinin receptor B2 expressed in CHO cells by [3H]bradykinin displacement.; format: cell-based
T1 sequence (P30411 whole entry): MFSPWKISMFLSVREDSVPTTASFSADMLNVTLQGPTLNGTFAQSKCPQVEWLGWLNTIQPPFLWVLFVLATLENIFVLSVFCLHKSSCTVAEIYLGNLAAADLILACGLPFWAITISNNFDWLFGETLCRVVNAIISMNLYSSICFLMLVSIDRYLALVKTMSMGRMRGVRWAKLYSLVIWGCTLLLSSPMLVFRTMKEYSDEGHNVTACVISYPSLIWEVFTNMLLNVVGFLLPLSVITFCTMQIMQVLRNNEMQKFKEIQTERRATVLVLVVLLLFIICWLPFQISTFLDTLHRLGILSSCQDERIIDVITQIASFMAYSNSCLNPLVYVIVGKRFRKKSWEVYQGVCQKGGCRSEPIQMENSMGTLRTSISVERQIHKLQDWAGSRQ
How it was run: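 Membranes from stably transfected CHO cells, scraped into 20 mM TES (pH 6.8) with 1 mM 1,10-phenanthroline, 140 μg/mL bacitracin and 0.1% BSA, then pelleted at 40000g for 15 min. Filtered through PEI-soaked GF/B filters and counted by scintillation. Means of ≥3 experiments in duplicate.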

Homo sapiens [3] = species: Homo sapiens; assay: as §1; format: functional, organism-based; details: read-out: pA2 (converted)

Ki (B2 bradykinin receptor; cho): 1040 nM
Compound: NC(N)=NCCC[C@@H](N)C(=O)N[C@@H](CCCN=C(N)N)C(=O)N1CCC[C@H]1C(=O)N1C[C@H](O)C[C@H]1C(=O)NCC(=O)N[C@@H](Cc1cccs1)C(=O)N[C@@H](CO)C(=O)NC1N=C(c2ccccc2)c2ccccc2N(CC(=O)N[C@@H](CCCN=C(N)N)C(=O)O)C1=O (stereo in doubt; 35)

Ki (B2 bradykinin receptor): 2.5 nM
Compound: N=C(N)NCCC[C@@H](N)C(=O)N[C@@H](CCCNC(=N)N)C(=O)N1CCC[C@H]1C(=O)N1C[C@H](O)C[C@H]1C(=O)NCC(=O)N[C@@H](Cc1cccs1)C(=O)N[C@@H](CO)C(=O)N[C@@H]1COc2ccccc2N(CC(=O)N[C@@H](CCCNC(=N)N)C(=O)O)C1=O [listing 1 of 2 here]

Ki (B2 bradykinin receptor): 520 nM
Compound: N=C(N)NCCC[C@@H](N)C(=O)N[C@@H](CCCNC(=N)N)C(=O)N1CCC[C@H]1C(=O)N1CC(O)C[C@H]1C(=O)NCC(=O)N[C@@H](Cc1cccs1)C(=O)N[C@@H](CO)C(=O)N[C@H]1CCCCN(CC(=O)N[C@@H](CCCNC(=N)N)C(=O)O)C1=O (some centres not stated)

Ki (B2 bradykinin receptor): 4900 nM
Compound: N=C(N)NCCC[C@@H](N)C(=O)N[C@@H](CCCNC(=N)N)C(=O)N1CCC[C@H]1C(=O)N1CC(O)C[C@H]1C(=O)NCC(=O)N[C@@H](Cc1cccs1)C(=O)N[C@@H](CO)C(=O)N[C@@H]1CCN(CC(=O)N[C@@H](CCCNC(=N)N)C(=O)O)C1=O (some centres not stated)

Ki (B2 bradykinin receptor): 770 nM
Compound: NC(N)=NCCC[C@@H](N)C(=O)N[C@@H](CCCN=C(N)N)C(=O)N1CCC[C@H]1C(=O)N1CC(O)C[C@H]1C(=O)NCC(=O)N[C@@H](Cc1cccs1)C(=O)N[C@@H](CO)C(=O)N[C@@H]1CCCCN(CC(=O)N[C@@H](CCCN=C(N)N)C(=O)O)C1=O (some centres not stated)

Ki (B2 bradykinin receptor): 6 nM
Compound: Cc1ccc2c(c1)SC[C@@H](NC(=O)[C@H](CO)NC(=O)[C@H](Cc1cccs1)NC(=O)CNC(=O)[C@@H]1C[C@@H](O)CN1C(=O)[C@@H]1CCCN1C(=O)[C@H](CCCNC(=N)N)NC(=O)[C@H](N)CCCNC(=N)N)C(=O)N2CC(=O)N[C@@H](CCCNC(=N)N)C(=O)O [listing 1 of 2 here]

Ki (B2 bradykinin receptor): 1030 nM
Compound: N=C(N)NCCC[C@@H](N)C(=O)N[C@@H](CCCNC(=N)N)C(=O)N1CCC[C@H]1C(=O)N1CC(O)C[C@H]1C(=O)NCC(=O)N[C@@H](Cc1cccs1)C(=O)N[C@@H](CO)C(=O)N[C@H]1CCN(CC(=O)N[C@@H](CCCNC(=N)N)C(=O)O)C1=O (some centres not stated)

Ki (B2 bradykinin receptor; cho): 86 nM
Compound: NC(N)=NCCC[C@@H](N)C(=O)N[C@@H](CCCN=C(N)N)C(=O)N1CCC[C@H]1C(=O)N1C[C@H](O)C[C@H]1C(=O)NCC(=O)N[C@@H](Cc1cccs1)C(=O)N[C@@H](CO)C(=O)NC1N=C(c2ccccc2)c2ccccc2N(CC(=O)N[C@@H](CCCN=C(N)N)C(=O)O)C1=O (stereo in doubt; 34)

Ki (B2 bradykinin receptor): 18600 nM
Compound: N=C(N)NCCC[C@@H](N)C(=O)N[C@@H](CCCNC(=N)N)C(=O)N1CCC[C@H]1C(=O)N1CC(O)C[C@H]1C(=O)NCC(=O)N[C@@H](Cc1cccs1)C(=O)N[C@@H](CO)C(=O)N[C@H]1CCCN(CC(=O)N[C@@H](CCCNC(=N)N)C(=O)O)C1=O (some centres not stated)

Ki (B2 bradykinin receptor): 0.7 nM
Compound: N=C(N)NCCC[C@@H](N)C(=O)N[C@@H](CCCNC(=N)N)C(=O)N1CCC[C@H]1C(=O)N1C[C@H](O)C[C@H]1C(=O)NCC(=O)N[C@@H](Cc1cccs1)C(=O)N[C@@H](CO)C(=O)N[C@@H]1CSc2ccccc2N(CC(=O)N[C@@H](CCCNC(=N)N)C(=O)O)C1=O [listing 2 of 2 here]

Ki (B2 bradykinin receptor): 2070 nM
Compound: NC(N)=NCCC[C@@H](N)C(=O)N[C@@H](CCCN=C(N)N)C(=O)N1CCC[C@H]1C(=O)N1CC(O)C[C@H]1C(=O)NCC(=O)N[C@@H](Cc1cccs1)C(=O)N[C@@H](CO)C(=O)N[C@@H]1CCN([C@@H](Cc2ccccc2)C(=O)N[C@@H](CCCN=C(N)N)C(=O)O)C1=O (some centres not stated)

Ki (B2 bradykinin receptor): 0.07 nM
Compound: N=C(N)NCCC[C@H](NC(=O)CN1C(=O)[C@H](NC(=O)[C@H](CO)NC(=O)[C@H](Cc2cccs2)NC(=O)CNC(=O)[C@@H]2C[C@@H](O)CN2C(=O)[C@@H]2CCCN2C(=O)[C@H](CCCNC(=N)N)NC(=O)[C@@H](N)CCCCN)CSc2ccccc21)C(=O)O [listing 2 of 2 here]

Further lines, the compound ahead of its results:

Compound: N=C(N)NCCC[C@H](NC(=O)CN1C(=O)[C@H](NC(=O)[C@H](CO)NC(=O)[C@H](Cc2cccs2)NC(=O)CNC(=O)[C@@H]2C[C@@H](O)CN2C(=O)[C@@H]2CCCN2C(=O)[C@H](CCCNC(=N)N)NC(=O)[C@@H](N)CCCCN)CSc2ccccc21)C(=O)O [listing 1 of 2 here]
pD2 (Homo sapiens [1]): 7.1 | pD2 (Homo sapiens [2]): 7

Compound: N=C(N)NCCC[C@@H](N)C(=O)N[C@@H](CCCNC(=N)N)C(=O)N1CCC[C@H]1C(=O)N1C[C@H](O)C[C@H]1C(=O)NCC(=O)N[C@@H](Cc1cccs1)C(=O)N[C@@H](CO)C(=O)N[C@@H]1CSc2ccccc2N(CC(=O)N[C@@H](CCCNC(=N)N)C(=O)O)C1=O [listing 1 of 2 here]
pD2 (Homo sapiens [1]): 6.8 | pD2 (Homo sapiens [2]): 6.7

Compound: N=C(N)NCCC[C@@H](N)C(=O)N[C@@H](CCCNC(=N)N)C(=O)N1CCC[C@H]1C(=O)N1C[C@H](O)C[C@H]1C(=O)NCC(=O)N[C@@H](Cc1cccs1)C(=O)N[C@@H](CO)C(=O)N[C@@H]1COc2ccccc2N(CC(=O)N[C@@H](CCCNC(=N)N)C(=O)O)C1=O [listing 2 of 2 here]
pD2 (Homo sapiens [2]): 5.1

Compound: NC(N)=NCCC[C@@H](N)C(=O)N[C@@H](CCCN=C(N)N)C(=O)N1CCC[C@H]1C(=O)N1CC(O)C[C@H]1C(=O)NCC(=O)N[C@@H](Cc1cccs1)C(=O)N[C@@H](CO)C(=O)N[C@]1(Cc2ccccc2)C(=O)C(Cc2ccccc2)N(CC(=O)N[C@@H](CCCN=C(N)N)C(=O)O)C1=O (some centres not stated)
Ki (B2 bradykinin receptor): 14 nM

Compound: COc1ccc(C[C@@H](CN[C@@H](CCCN=C(N)N)C(=O)O)NC(=O)[C@@H]2CCCN2C(=O)[C@H](CO)NC(=O)[C@H](Cc2cccs2)NC(=O)CNC(=O)[C@@H]2C[C@@H](O)CN2C(=O)[C@@H]2CCCN2C(=O)[C@@H](N)CCCN=C(N)N)cc1 (HELM PEPTIDE1{R.P.[Hyp].G.[O=C([C@H](Cc1cccs1)N[*:1])[*:2]].S.P.[COc1ccc(C[C@@H](CN[C@@H](CCCN=C(N)N)C(=O)O)N[*:1])cc1]}$$$$V2.0)
pD2 (Homo sapiens [1]): 7.1 | pD2 (Homo sapiens [2]): 6.9

Compound: NC(N)=NCCC[C@@H](N)C(=O)N[C@@H](CCCN=C(N)N)C(=O)N1CCC[C@H]1C(=O)N1CC(O)C[C@H]1C(=O)NCC(=O)N[C@@H](Cc1cccs1)C(=O)N[C@@H](CO)C(=O)N[C@@H]1CCc2cccc3c2N(C1=O)[C@@H](C(=O)N[C@H](CCCN=C(N)N)C(=O)O)C3 (some centres not stated)
Ki (B2 bradykinin receptor; cho): 140 nM

Compound: H-RPPGFSPFR-OH [BRADYKININ]
pD2 (Homo sapiens [1]): 7.9 | pD2 (Homo sapiens [2]): 7.4

Compound: N=C(N)NCCC[C@@H](N)C(=O)N[C@@H](CCCNC(=N)N)C(=O)N1CCC[C@H]1C(=O)N1C[C@H](O)C[C@H]1C(=O)NCC(=O)N[C@@H](Cc1cccs1)C(=O)N[C@@H](CO)C(=O)N1Cc2ccccc2C[C@@H]1C(=O)N1[C@H](C(=O)N[C@@H](CCCNC(=N)N)C(=O)O)C[C@@H]2CCCC[C@@H]21 [ICATIBANT]
Kb (Homo sapiens [3]): 6.31 nM

Compound: NC(N)=NCCC[C@@H](N)C(=O)N[C@@H](CCCN=C(N)N)C(=O)N1CCC[C@H]1C(=O)N1CC(O)C[C@H]1C(=O)NCC(=O)N[C@@H](Cc1cccs1)C(=O)N[C@@H](CO)C(=O)N[C@H]1CCc2cccc3c2N(C1=O)[C@@H](C(=O)N[C@H](CCCN=C(N)N)C(=O)O)C3 (some centres not stated)
Ki (B2 bradykinin receptor; cho): 160 nM

Compound: Cc1ccc2c(c1)SC[C@@H](NC(=O)[C@H](CO)NC(=O)[C@H](Cc1cccs1)NC(=O)CNC(=O)[C@@H]1C[C@@H](O)CN1C(=O)[C@@H]1CCCN1C(=O)[C@H](CCCNC(=N)N)NC(=O)[C@H](N)CCCNC(=N)N)C(=O)N2CC(=O)N[C@@H](CCCNC(=N)N)C(=O)O [listing 2 of 2 here]
pD2 (Homo sapiens [1]): 7.4 | pD2 (Homo sapiens [2]): 7.3
